In ChEMBL document CHEMBL1158044, “Bioactive depsides and anthocyanins from jaboticaba (Myrciaria cauliflora)” (J Nat Prod, 2006):

Columns and labels:
HT-29 = assay: Cytotoxicity against human HT-29 cells after 72 hrs; type: functional, cell-based; settings: HT-29, 72 h
Procedure, shortened: (§1)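 Colon cancer cells (10 000) seeded in DMEM with 10% FBS. After 24 h, treated with 1, 5, 10, 30, 50 and 70 µM compound for 72 h in DMEM with 1% FBS. Cells washed with PBS, trypsinized and counted on a Coulter Counter. IC50 derived. EGCG and Polyphenon E served as positive controls.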

[1] = Inhibition of IL8 production in human SAE cells at 100 uM; type: functional; design: Activity: scale not given: the % may be the effect or the level left
Procedure, shortened: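 Confluent human small airway epithelial cells (passages 4-8, 5% CO2, 37 °C) given compound at 100 µM without smoke extract. IL-8 in supernatant measured by ELISA after 24 h. Significance by two-sided Student's t-test at the 5% level.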

[2] = Cytotoxicity against human HCT 116 cells after 72 hrs; type: functional, cell-based; settings: HCT-116, 72 h; procedure, shortened: as §1
SW480 = assay: Cytotoxicity against human SW480 cells after 72 hrs; type: functional, cell-based; settings: SW480, 72 h; procedure, shortened: as §1
[3] = Inhibition of IL8 production in cigarette smoke extract treated human SAE cells at 100 uM; type: functional; design: scale not given: the % may be the effect or the level left
Procedure, shortened: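 Primary human small airway epithelial cells, confluent, passages 4-8, kept in 5% CO2 at 37 °C. CSE made by drawing smoke of one unfiltered 2R1 reference cigarette through 25 mL DPBS, set to pH 7.4, filtered and diluted to 5% in growth medium. Compound (100 µM) added 30 min before 5% CSE. After 24 h, supernatant IL-8 read by ELISA. Two-sided Student's t-test, 5% level.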

[4] = Antiradical activity assessed as DPPH radical scavenging activity; type: physicochemical
Procedure, shortened: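 DPPH radical scavenging done per an earlier method with 400 µM DPPH. Tested on extracts, fractions and pure compounds, with gallic acid as positive control. IC50 reported.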

OC[C@H]1O[C@@H](Oc2cc3c(O)cc(O)cc3[o+]c2-c2ccc(O)c(O)c2)[C@H](O)[C@@H](O)[C@@H]1O [KUROMANIN]
IC50 (HT-29): 100 µM
Activity [1]: 65.3%
IC50 [2]: 100 µM
IC50 (SW480): 100 µM
Activity [3]: 36.4%

COC(=O)Cc1c(O)cc(O)cc1OC(=O)c1ccc(O)c(O)c1 [JABOTICABIN]
IC50 (HT-29): 65 µM
inhibition at 100 µM ([1]; Homo sapiens, SAE): 81.3%
IC50 [4]: 51.4 µM
Activity [3]: 47.3%

O=C(O)Cc1c(O)cc(O)cc1OC(=O)c1ccc(O)c(O)c1
Activity [1]: 74.9%
IC50 [2]: 30 µM
IC50 [4]: 61.8 µM
Activity [3]: 70.3%

OC[C@H]1O[C@@H](Oc2cc3c(O)cc(O)cc3[o+]c2-c2cc(O)c(O)c(O)c2)[C@H](O)[C@@H](O)[C@@H]1O
IC50 [2]: 12 µM
IC50 (SW480): 20 µM
Activity [3]: 96%
